Assay results published in ChEMBL document CHEMBL3616436, “Synthesis, cytotoxicity and antimicrobial activity of thiourea derivatives incorporating 3-(trifluoromethyl)phenyl moiety” (Eur J Med Chem, 2015).
≈ marks a conversion by molar mass, not a printed value. Calls of active or inactive are those of the source. The rule behind the calls is not given here.

Experiments:
[1] = Cytotoxicity against human MT4 cells; format: cell-based
[2] = tested on: Vesicular stomatitis virus; test: Antiviral activity against Vesicular stomatitis virus ATCC VR 1540 infected in African green monkey Vero 76 cells assessed as reduction of virus-plaque formation after 2 days by crystal violet staining; format: functional, organism-based; conditions: ATCC VR 1540, Vero, 48 h
[3] = tested on: Human immunodeficiency virus 1; test: Antiviral activity against HIV1 3B infected in human MT4 cells assessed as protection against virus-induced cytopathogenicity by MTT assay; format: functional, organism-based; conditions: Human immunodeficiency virus 1, 3B
[4] = Cytotoxicity against bovine MDBK cells assessed as cell viability after 48 to 96 hrs by MTT assay; format: cell-based, Bos taurus; conditions: cattle
[5] = Antiviral activity against Bovine viral diarrhea virus 1-NADL ATCC VR-534 infected in MDBK cells assessed as protection against virus-induced cytopathogenicity after 3 to 4 days by MTT assay; format: functional, cell-based; conditions: Bovine viral diarrhea virus isolates and strains, ATCC VR-534, MDBK
Outline: (§1)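 Cells seeded in 96-well plates (BHK 5x10^4, MDBK 3x10^4 cells/well), grown overnight to confluence, infected at m.o.i. 0.01 (BHK for Reo-1, MDBK for BVDV); serial compound dilutions in maintenance medium with 0.5% inactivated FBS added after 1 h; viability by MTT after 3–4 days at 37°C; EC50 for 50% protection by linear regression.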

[6] = Cytotoxicity against BHK cells assessed as cell viability after 48 to 96 hrs by MTT assay; format: cell-based, Mesocricetus auratus; conditions: hamster
Yellow fever virus = test: Antiviral activity against Yellow fever virus 17D infected in BHK cells assessed as protection against virus-induced cytopathogenicity after 3 to 4 days by MTT assay; format: functional, cell-based
[7] = tested on: Mammalian orthoreovirus 1; test: Antiviral activity against Reovirus type-1 ATCC VR-214 infected in BHK cells assessed as protection against virus-induced cytopathogenicity after 3 to 4 days by MTT assay; format: functional, cell-based; conditions: Mammalian orthoreovirus 1, ATCC VR-214, BHK; outline: as §1
[8] = Cytotoxicity against African green monkey Vero 76 cells assessed as cell viability after 48 to 96 hrs by crystal violet staining; format: cell-based; conditions: chlorocebus sabaeus
Coxsackievirus B5 = test: Antiviral activity against Human coxsackievirus B5 ATCC VR-29 infected in African green monkey Vero 76 cells assessed as reduction of virus-plaque formation after 3 days by crystal violet staining; format: functional, organism-based; conditions: Enterovirus B, ATCC VR-29, Vero, 72 h
Outline: (§2)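 Plaque reduction: Vero-76 at 2x10^5 cells/well grown to confluent monolayers, infected 2 h at 50–100 PFU/well; after removing unadsorbed virus, overlay of D-MEM, 1% inactivated FBS, 0.75% methylcellulose with or without serial compound dilutions; 3 days at 37°C, fixed and stained with crystal violet in 50% ethanol, plaques counted; EC50 by linear regression.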

Poliovirus 1 = test: Antiviral activity against Poliovirus type 1 ATCC VR-1562 infected in African green monkey Vero 76 cells assessed as reduction of virus-plaque formation after 2 days by crystal violet staining; format: functional, organism-based; conditions: Enterovirus C, ATCC VR-1562, Vero, 48 h
Vaccinia virus = test: Antiviral activity against Human Vaccinia virus ATCC VR-1549 infected in African green monkey Vero 76 cells assessed as reduction of virus-plaque formation after 3 days by crystal violet staining; format: functional, organism-based; conditions: Orthopoxvirus vaccinia, ATCC VR-1549, Vero, 72 h
Human alphaherpesvirus 1 = test: Antiviral activity against Human herpesvirus 1 KOS ATCC VR-1493 infected in African green monkey Vero 76 cells assessed as reduction of virus-plaque formation after 3 days by crystal violet staining; format: functional, organism-based; conditions: Human alphaherpesvirus 1, KOS ATCC VR1493, Vero, 72 h; outline: as §2
CCRF-CEM = test: Cytotoxicity against human CCRF-CEM cells after 96 hrs by MTT assay; format: functional
Outline: (§3)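 Leukaemia/lymphoma lines seeded at 1×10^5 cells/ml in RPMI-1640 with 10% FCS and penicillin/streptomycin; incubated with serial dilutions at 37°C, 5% CO2; viability by MTT after 96 h; value is concentration reducing proliferation by 50%, with untreated controls undergoing at least three rounds of multiplication.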

WIL2-NS = test: Cytotoxicity against human WIL2-NS cells after 96 hrs by MTT assay; format: functional; outline: as §3
CCRF-SB = test: Cytotoxicity against human CCRF-SB cells after 96 hrs by MTT assay; format: functional; outline: as §3
Staphylococcus aureus [9] = test: Antimicrobial activity against Staphylococcus aureus NCTC 4163 at 400 ug after 18 hrs by disc-diffusion method; format: functional; conditions: NCTC 4163, 18 h, read-out: IZ
Outline: (§4)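 Disc diffusion on Mueller-Hinton II agar per CLSI; 9 mm paper discs loaded with 400 µg compound from DMSO solution, dried, placed on agar; growth inhibition zone diameter read after 18 h at 35°C.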

Staphylococcus aureus [10] = test: Antimicrobial activity against Staphylococcus aureus ATCC 25923 at 400 ug after 18 hrs by disc-diffusion method; format: functional; conditions: ATCC 25923, 18 h, read-out: IZ; outline: as §4
Staphylococcus aureus [11] = test: Antimicrobial activity against Staphylococcus aureus ATCC 6538 at 400 ug after 18 hrs by disc-diffusion method; format: functional; conditions: ATCC 6538, 18 h, read-out: IZ; outline: as §4
Staphylococcus aureus [12] = test: Antimicrobial activity against Staphylococcus aureus ATCC 29213 at 400 ug after 18 hrs by disc-diffusion method; format: functional; conditions: ATCC 29213, 18 h, read-out: IZ; outline: as §4
[13] = tested on: Staphylococcus epidermidis; test: Antimicrobial activity against Staphylococcus epidermidis ATCC 12228 at 400 ug after 18 hrs by disc-diffusion method; format: functional; conditions: ATCC 12228, 18 h, read-out: IZ; outline: as §4
[14] = tested on: Staphylococcus epidermidis; test: Antimicrobial activity against Staphylococcus epidermidis ATCC 35984 at 400 ug after 18 hrs by disc-diffusion method; format: functional; conditions: ATCC 35984, 18 h, read-out: IZ; outline: as §4
Bacillus subtilis = test: Antimicrobial activity against Bacillus subtilis ATCC 6633 at 400 ug after 18 hrs by disc-diffusion method; format: functional; conditions: ATCC 6633, 18 h, read-out: IZ; outline: as §4
Bacillus cereus = test: Antimicrobial activity against Bacillus cereus ATCC 11778 at 400 ug after 18 hrs by disc-diffusion method; format: functional; conditions: ATCC 11778, 18 h, read-out: IZ; outline: as §4
Enterococcus hirae = test: Antimicrobial activity against Enterococcus hirae ATCC 10541 at 400 ug after 18 hrs by disc-diffusion method; format: functional; conditions: ATCC 10541, 18 h, read-out: IZ; outline: as §4
Enterococcus faecalis = test: Antimicrobial activity against Enterococcus faecalis ATCC 29212 at 400 ug after 18 hrs by disc-diffusion method; format: functional; outline: as §4
Micrococcus luteus [15] = test: Antimicrobial activity against Micrococcus luteus ATCC 10240 at 400 ug after 18 hrs by disc-diffusion method; format: functional; conditions: ATCC 10240, 18 h, read-out: IZ; outline: as §4
Micrococcus luteus [16] = test: Antimicrobial activity against Micrococcus luteus ATCC 9341 at 400 ug after 18 hrs by disc-diffusion method; format: functional; conditions: ATCC 9341, 18 h, read-out: IZ; outline: as §4
Proteus vulgaris = test: Antimicrobial activity against Proteus vulgaris NCTC 4635 at 400 ug after 18 hrs by disc-diffusion method; format: functional; outline: as §4
Staphylococcus aureus [17] = test: Antimicrobial activity against Staphylococcus aureus NCTC 4163 after 18 hrs by twofold serial microdilution method; format: functional; conditions: NCTC 4163, 18 h
Staphylococcus aureus [18] = test: Antimicrobial activity against Staphylococcus aureus ATCC 25923 after 18 hrs by twofold serial microdilution method; format: functional; conditions: ATCC 25923, 18 h
Staphylococcus aureus [19] = test: Antimicrobial activity against Staphylococcus aureus ATCC 6538 after 18 hrs by twofold serial microdilution method; format: functional; conditions: ATCC 6538, 18 h
Staphylococcus aureus [20] = test: Antimicrobial activity against Staphylococcus aureus ATCC 29213 after 18 hrs by twofold serial microdilution method; format: functional; conditions: ATCC 29213, 18 h
[21] = tested on: Staphylococcus epidermidis; test: Antimicrobial activity against Staphylococcus epidermidis ATCC 12228 after 18 hrs by twofold serial microdilution method; format: functional; conditions: ATCC 12228, 18 h
[22] = tested on: Staphylococcus epidermidis; test: Antimicrobial activity against Staphylococcus epidermidis ATCC 35984 after 18 hrs by twofold serial microdilution method; format: functional; conditions: ATCC 35984, 18 h
[23] = tested on: Mycobacterium tuberculosis; test: Antimycobacterial activity against Mycobacterium tuberculosis H37Rv ATCC 25618; format: functional
Outline: (§5)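 Classical test-tube successive-dilution method in Youmans' modification of Proskauer and Beck liquid medium with 10% bovine serum. Inoculum came from 14-day cultures. DMSO stock was 10 mg/mL, diluted geometrically in medium. Tubes were incubated at 37 °C. Concentrations tested were 3.1, 6.2, 12.5, 25, 50 and 100 µg/ml. MIC is the minimum concentration inhibiting growth relative to compound-free tubes.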

[24] = tested on: Mycobacterium tuberculosis; test: Antimycobacterial activity against drug-sensitive Mycobacterium tuberculosis Spec. 192; format: functional; outline: as §5
Escherichia coli [25] = test: Antimicrobial activity against Escherichia coli ATCC 10538 after 18 hrs by twofold serial microdilution method; format: functional, organism-based
Escherichia coli [26] = test: Antimicrobial activity against Escherichia coli ATCC 25922 after 18 hrs by twofold serial microdilution method; format: functional, organism-based
Escherichia coli [27] = test: Antimicrobial activity against Escherichia coli NCTC 8196 after 18 hrs by twofold serial microdilution method; format: functional, organism-based
Pseudomonas aeruginosa [28] = test: Antimicrobial activity against Pseudomonas aeruginosa ATCC 15442 after 18 hrs by twofold serial microdilution method; format: functional, organism-based
Pseudomonas aeruginosa [29] = test: Antimicrobial activity against Pseudomonas aeruginosa NCTC 6749 after 18 hrs by twofold serial microdilution method; format: functional, organism-based
Pseudomonas aeruginosa [30] = test: Antimicrobial activity against Pseudomonas aeruginosa ATCC 27863 after 18 hrs by twofold serial microdilution method; format: functional, organism-based
[31] = tested on: Bordetella bronchiseptica; test: Antimicrobial activity against Bordetella bronchiseptica ATCC 4617 after 18 hrs by twofold serial microdilution method; format: functional, organism-based
Candida albicans [32] = test: Antimicrobial activity against Candida albicans ATCC 10231 after 24 hrs by twofold serial microdilution method; format: functional, organism-based
Candida albicans [33] = test: Antimicrobial activity against Candida albicans ATCC 90028 after 24 hrs by twofold serial microdilution method; format: functional, organism-based
Candida parapsilosis = test: Antimicrobial activity against Candida parapsilosis ATCC 22019 after 24 hrs by twofold serial microdilution method; format: functional, organism-based

Compound: O=[N+]([O-])c1ccc(NC(=S)Nc2cccc(C(F)(F)F)c2)cc1
- CC50 [1]: 9.2 µM
- EC50 [2]: > 10 µM
- EC50 [3]: > 9.2 µM
- CC50 [4]: 10 µM
- EC50 [5]: > 10 µM
- CC50 [6]: 9.5 µM
- EC50 (Yellow fever virus): > 9.5 µM
- EC50 [7]: > 9.5 µM
- CC50 [8]: 10 µM
- EC50 (Coxsackievirus B5): > 10 µM
- EC50 (Poliovirus 1): > 10 µM
- EC50 (Vaccinia virus): > 10 µM
- EC50 (Human alphaherpesvirus 1): > 10 µM
- CC50 (CCRF-CEM): 8.7 µM
- CC50 (WIL2-NS): 9.4 µM
- CC50 (CCRF-SB): 8.2 µM
- zone of inhibition at 400 µg/disc (Staphylococcus aureus [9]): 16 mm
- zone of inhibition at 400 µg/disc (Staphylococcus aureus [10]): 20 mm
- zone of inhibition at 400 µg/disc (Staphylococcus aureus [11]): 15 mm
- zone of inhibition at 400 µg/disc (Staphylococcus aureus [12]): 16 mm
- zone of inhibition at 400 µg/disc [13]: 13 mm
- zone of inhibition at 400 µg/disc [14]: 12 mm
- zone of inhibition at 400 µg/disc (Bacillus subtilis): 15 mm
- zone of inhibition at 400 µg/disc (Bacillus cereus): 15 mm
- zone of inhibition at 400 µg/disc (Enterococcus hirae): 13 mm
- inhibition zone (IZ) (Enterococcus faecalis): inactive
- zone of inhibition at 400 µg/disc (Micrococcus luteus [15]): 13 mm
- zone of inhibition at 400 µg/disc (Micrococcus luteus [16]): 13 mm
- inhibition zone (IZ) (Proteus vulgaris): inactive
- MIC (Staphylococcus aureus [17]): 128 µg/mL (≈ 375 µM)
- MIC (Staphylococcus aureus [18]): 128 µg/mL (≈ 375 µM)
- MIC (Staphylococcus aureus [19]): 64 µg/mL (≈ 188 µM)
- MIC (Staphylococcus aureus [20]): 64 µg/mL (≈ 188 µM)
- MIC [21]: 64 µg/mL (≈ 188 µM)
- MIC [22]: 64 µg/mL (≈ 188 µM)
- MIC [23]: 50 µg/mL (≈ 146 µM)
- MIC [24]: > 100 µg/mL

Compound: CCCCc1ccc(NC(=S)Nc2cccc(C(F)(F)F)c2)c(C)c1
- CC50 [1]: 43 µM
- EC50 [2]: > 18 µM
- EC50 [3]: > 43 µM
- CC50 [4]: 10 µM
- EC50 [5]: > 10 µM
- CC50 [6]: 9 µM
- EC50 (Yellow fever virus): > 9 µM
- EC50 [7]: > 9 µM
- CC50 [8]: 18 µM
- EC50 (Coxsackievirus B5): > 18 µM
- EC50 (Poliovirus 1): > 18 µM
- EC50 (Vaccinia virus): > 18 µM
- EC50 (Human alphaherpesvirus 1): > 18 µM
- Activity (Escherichia coli [25]): inactive
- Activity (Escherichia coli [26]): inactive
- Activity (Escherichia coli [27]): inactive
- Activity (Pseudomonas aeruginosa [28]): inactive
- Activity (Pseudomonas aeruginosa [29]): inactive
- Activity (Pseudomonas aeruginosa [30]): inactive
- Activity [31]: inactive
- Activity (Candida albicans [32]): inactive
- Activity (Candida albicans [33]): inactive
- Activity (Candida parapsilosis): inactive
- MIC [23]: 50 µg/mL (≈ 136 µM)
- MIC [24]: 100 µg/mL (≈ 273 µM)
